This note sets out measurements from ChEMBL document CHEMBL3297715, “Potent cytotoxic arylnaphthalene lignan lactones from Phyllanthus poilanei” (J Nat Prod, 2014).

Structures are written as SMILES. The source made the active and inactive calls. The rule behind the calls is not given here.

Data set [1] has as its target DNA topoisomerase 2-alpha (Homo sapiens) (UniProt P11388). In words: Inhibition of topoisomerase 2-alpha (unknown origin)-mediated relaxation of supercoiled pBR322 DNA at 100 uM by ethidium bromide staining based agarose gel electrophoresis.
For data set [2], the system named is HT-29. Put plainly: Cytotoxicity against human HT-29 cells. It is filed as functional, cell-based. The method in brief:
(§1)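 Paired cancer (HT-29 colon) and normal (CCD-112CoN colon) human cell lines, same screening method for both. Paclitaxel and etoposide as positive controls. IC50 from nonlinear regression. Triplicate measurements, representative of two independent experiments.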

A short description of data set [3]: Cytotoxicity against human CCD-112CoN cells. It is filed as cell-based. The gist of the method:
as §1

The subject of data set [4] is HT-29. Put plainly: Induction of apoptosis in human HT-29 cells assessed as early apoptotic cells at 5 uM after 72 hrs by flow cytometry (reference value: 3.93%). It is filed as functional.
The test system of data set [5] is HT-29. Put plainly: Induction of apoptosis in human HT-29 cells assessed as late apoptotic cells at 5 uM after 72 hrs by flow cytometry (reference value: 8.60%). Format: functional.
For data set [6], the system named is HT-29. Put plainly: Induction of apoptosis in human HT-29 cells assessed as late apoptotic cells at 1 uM after 72 hrs by flow cytometry (reference value: 8.60%). It is filed as functional.
The test system of data set [7] is HT-29. In words: Induction of apoptosis in human HT-29 cells assessed as early apoptotic cells at 1 uM after 72 hrs by flow cytometry (reference value: 3.93%). It is filed as functional.
Data set [8] concerns HT-29. In words: Antitumor activity against human HT-29 cells xenografted in immunodeficient NCr nu/nu mouse assessed as inhibition of cell growth at 10 to 20 mg/kg, ip qd for 4 days administered from day 3 to day 6 post-implantation measured on day 7. Format: functional, organism-based. The gist of the method:
(§2)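 HT-29 human colon cancer cells in hollow fibres implanted in 8–9-week-old NCr nu/nu mice. Drug in DMSO/Cremophor, diluted with water to 13% DMSO and 25% Cremophor. Doses 5.0–20.0 mg/kg ip once daily for 4 days (days 3–6); vehicle control; paclitaxel 5 mg/kg. Fibres retrieved day 7. Modified MTT net growth (day 7 minus day 0) relative to vehicle; n=3 treated; Student's t test.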

For data set [9], the system named is HT-29. In words: Antitumor activity against human HT-29 cells xenografted in ip dosed immunodeficient NCr nu/nu mouse assessed as inhibition of cell growth administered qd for 4 days from day 3 to day 6 post-implantation measured on day 7. Format: functional, organism-based. The gist of the method:
as §2

In the next data set the test system is Mus musculus. In words: Toxicity in immunodeficient NCr nu/nu mouse xenografted with human HT-29 cells at 5 to 20 mg/kg, ip qd for 4 days administered from day 3 to day 6 post-implantation. It is filed as organism-based. Details: dose 5-20 mg/kg, route intraperitoneal. To be noted: in vivo, 96 h. The method in brief: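 NCr nu/nu mice bearing hollow-fibre HT-29 implants. Dosed ip once daily for 4 days at 5.0–20.0 mg/kg in 13% DMSO/25% Cremophor/water. Body weight recorded daily and signs of toxicity observed until sacrifice on day 7.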

Data set [10] concerns HT-29. Put plainly: Antitumor activity against human HT-29 cells xenografted in immunodeficient NCr nu/nu mouse assessed as inhibition of cell growth at 5 mg/kg, ip qd for 4 days administered from day 3 to day 6 post-implantation measured on day 7. Format: functional, organism-based. Details: dose 5 mg/kg. The gist of the method:
as §2

Data set [11] deals with HT-29. In words: Induction of apoptosis in human HT-29 cells assessed as caspase-3 activation by measuring cleaved caspase-3 level at 1 to 10 uM after 24 hrs by western blot analysis. It is filed as functional, cell-based. The method in brief:
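HT-29 cells exposed 24 h to a range of concentrations. Lysed in NP-40/HEPES pH 7.5/0.5 M NaCl buffer with protease and phosphatase inhibitors. Resolved on 4–15% SDS-PAGE and immunoblotted with rabbit monoclonal cleaved caspase-3 (Asp175) antibody. Representative of three independent experiments.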

Chain of DNA topoisomerase 2-alpha (Homo sapiens) (P11388 whole entry): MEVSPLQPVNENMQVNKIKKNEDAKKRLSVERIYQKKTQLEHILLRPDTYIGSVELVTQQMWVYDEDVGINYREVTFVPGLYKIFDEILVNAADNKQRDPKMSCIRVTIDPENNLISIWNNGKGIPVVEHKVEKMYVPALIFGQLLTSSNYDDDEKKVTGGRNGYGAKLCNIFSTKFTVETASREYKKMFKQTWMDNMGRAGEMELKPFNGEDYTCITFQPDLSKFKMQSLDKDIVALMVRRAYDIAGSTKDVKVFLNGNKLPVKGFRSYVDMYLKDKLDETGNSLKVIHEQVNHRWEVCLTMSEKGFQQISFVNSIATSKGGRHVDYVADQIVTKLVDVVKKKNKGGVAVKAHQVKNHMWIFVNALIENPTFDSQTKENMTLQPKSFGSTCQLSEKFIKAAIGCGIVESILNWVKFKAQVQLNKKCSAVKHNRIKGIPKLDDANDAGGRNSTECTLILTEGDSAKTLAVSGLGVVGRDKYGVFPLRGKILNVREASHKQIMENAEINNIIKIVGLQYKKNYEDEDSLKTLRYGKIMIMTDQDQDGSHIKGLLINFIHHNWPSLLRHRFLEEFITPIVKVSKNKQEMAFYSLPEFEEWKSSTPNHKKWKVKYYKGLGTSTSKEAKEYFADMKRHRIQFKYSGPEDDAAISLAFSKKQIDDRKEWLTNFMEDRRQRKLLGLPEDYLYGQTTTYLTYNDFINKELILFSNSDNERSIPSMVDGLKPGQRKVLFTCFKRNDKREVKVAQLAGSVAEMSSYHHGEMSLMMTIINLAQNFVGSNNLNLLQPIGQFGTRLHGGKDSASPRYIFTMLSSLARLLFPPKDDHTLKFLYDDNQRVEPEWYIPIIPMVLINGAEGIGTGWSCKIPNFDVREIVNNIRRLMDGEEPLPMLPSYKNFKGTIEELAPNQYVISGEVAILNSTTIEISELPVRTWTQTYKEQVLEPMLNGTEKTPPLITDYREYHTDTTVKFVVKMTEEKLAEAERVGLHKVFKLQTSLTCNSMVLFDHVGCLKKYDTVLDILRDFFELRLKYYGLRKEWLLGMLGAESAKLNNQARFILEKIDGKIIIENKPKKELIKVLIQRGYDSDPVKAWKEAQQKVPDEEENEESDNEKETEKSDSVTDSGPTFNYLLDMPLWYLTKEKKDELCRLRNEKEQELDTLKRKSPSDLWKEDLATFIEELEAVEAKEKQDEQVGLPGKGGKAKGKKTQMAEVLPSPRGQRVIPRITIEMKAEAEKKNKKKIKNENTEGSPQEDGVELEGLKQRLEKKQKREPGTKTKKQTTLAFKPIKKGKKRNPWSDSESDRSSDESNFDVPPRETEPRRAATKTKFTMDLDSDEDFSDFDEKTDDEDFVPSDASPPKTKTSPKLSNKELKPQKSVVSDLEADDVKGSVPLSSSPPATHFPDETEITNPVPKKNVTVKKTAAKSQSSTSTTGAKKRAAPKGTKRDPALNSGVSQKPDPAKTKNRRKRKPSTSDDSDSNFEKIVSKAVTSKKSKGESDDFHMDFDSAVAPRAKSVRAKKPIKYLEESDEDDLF

As to `COc1cc2c(O[C@@H]3OC[C@H](OC(C)=O)[C@H](OC(C)=O)[C@H]3OC(C)=O)c3c(c(-c4ccc5c(c4)OCO5)c2cc1OC)C(=O)OC3`, in data set [1], the inhibition entry is “inactive”. This molecule registered a half-inhibitory concentration (IC50) with HT-29 [2] of 110 nM.
With `COc1cc2c(O[C@@H]3OC[C@H](O)[C@H](O)[C@H]3O)c3c(c(-c4ccc5c(c4)OCO5)c2cc1OC)C(=O)OC3` [ACUTISSIMALIGNAN A], the inhibition entry in [1] is “inactive”. For the same molecule, the figures for the half-inhibitory concentration (IC50) (in data set [3]; in the data set with HT-29 [2]) were greater than 100 µM and 3200 nM, respectively.
`COc1cc2c(O)c3c(c(-c4ccc5c(c4)OCO5)c2cc1OC)C(=O)OC3` [DIPHYLLIN] gave an IC50 in the data set with HT-29 [2] of 7600 nM.
Molecule `COc1cc2c(OC)c3c(c(-c4ccc5c(c4)OCO5)c2cc1OC)C(=O)OC3` [JUSTICIDIN A] registered a 50% inhibitory concentration (IC50) in the data set on HT-29 [2] greater than 10000 nM.
In [3], `CC(=O)O[C@H]1C(=O)[C@@]2(C)[C@H]([C@H](OC(=O)c3ccccc3)[C@]3(O)C[C@H](OC(=O)[C@H](O)[C@@H](NC(=O)c4ccccc4)c4ccccc4)C(C)=C1C3(C)C)[C@]1(OC(C)=O)CO[C@@H]1C[C@@H]2O` [PACLITAXEL] gave an IC50 of 23 µM.
Regarding `COc1cc2c(O[C@@H]3O[C@H](CO)[C@@H](O)[C@H](O)[C@H]3O)c3c(c(-c4ccc5c(c4)OCO5)c2cc1OC)C(=O)OC3`, the 50% inhibitory concentration (IC50) in the data set with HT-29 [2] is greater than 10000 nM.
For the molecule `COc1cc2c(O[C@@H]3OC[C@H](OC(C)=O)[C@H](OC(C)=O)[C@H]3O)c3c(c(-c4ccc5c(c4)OCO5)c2cc1OC)C(=O)OC3`, the Activity is on record as 30.3% with HT-29 [4]; 38% with HT-29 [5]; 27.3% with HT-29 [6]; 28.2% in the data set on HT-29 [7]; “Non-toxic” with Mus musculus. Also, in the data set on HT-29 [8], the inhibition entry is “Active”. In the data set with HT-29 [9], the inhibition entry was “Dose-dependent effect”. Further, the inhibition result (with HT-29 [10]; in data set [1]) was “inactive” each time. The half-maximal inhibitory concentration (IC50) in data set [3] is greater than 100 µM; in the data set with HT-29 [2], 170 nM. Further, in the data set on HT-29 [11], the result was Active.
In the case of `COc1cc2c(O[C@@H]3OC[C@H](O)[C@H](OC(C)=O)[C@H]3O)c3c(c(-c4ccc5c(c4)OCO5)c2cc1OC)C(=O)OC3`, the IC50 with HT-29 [2] came out at 1800 nM.
As for `COc1cc([C@@H]2c3cc4c(cc3[C@@H](O[C@@H]3O[C@@H]5CO[C@@H](C)O[C@H]5[C@H](O)[C@H]3O)[C@H]3COC(=O)[C@H]23)OCO4)cc(OC)c1O` [ETOPOSIDE], the Activity in the data set on HT-29 [4] came out at 12.5%; with HT-29 [5] it was 25.3%; in the data set on HT-29 [6], 19.8%; with HT-29 [7], 12.9%. Further, the outcome in the data set with HT-29 [11] was inactive.
As to `COc1cc2c(O[C@@H]3OC[C@H](OC(C)=O)[C@H](O)[C@H]3O)c3c(c(-c4ccc5c(c4)OCO5)c2cc1OC)C(=O)OC3`, half-maximal inhibition in the data set with HT-29 [2] (IC50) was put at 1800 nM.
